This sample holds only a part of the variants without activity.
B1: tRNA (parent)
chain: GUUCCGUUGGCGUAAUGGUAACGCGUCUCCCUCCUAAGGAGAAGACUGCGGGUUCGAGUCCCGUACGGAACG

Variants of: B1
Assay: yeast fitness relative to wild type (ratio to wild type); higher = fitter; tRNA-Arg(CCU), competitive growth, 37 C, YPD
Outline: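 Gene amplicons from the start population and from each of six end populations were read by 100-nucleotide paired-end sequencing. Those end populations came from pooled Saccharomyces cerevisiae strains carrying tRNA-Arg(CCU) gene variants at the native locus, competed in YPD at 37°C for 24 hours. Fitness relative to wild type was worked out from changes in genotype frequencies. Genotypes needed ≥ 100 starting reads, and estimates < 0.5 were set to 0.5.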

Variant	yeast fitness
GUUCCGUUGGCGUAAUGGUAACGCGUCUGCCUCCUAAGGAGAAGACUGCGGGUUCAAGUCACGUACGGAACG [C29G G56A C61A]	0.547
GUUCCGUUGGCGUAAUGGUAACGCGUCUGCCUCCUAAGGAGAAGACUGCGGGUUCAAGUCUCGUACGGAACG [C29G G56A C61U]	≤ 0.5
GUUCCGUUGGCGUAAUGGUAACGCGUCUGCCUCCUAAGGAGAAGACUGCGGGUUCAAGUCCCGUACGCAACG [C29G G56A G68C]	≤ 0.5
GUUCCGUUGGCGUAAUGGUAACGCGUCUGCCUCCUAAGGAGAAGACUGCGGGUUCCAGUCACGUACGGAACG [C29G G56C C61A]	0.512
GUUCCGUUGGCGUAAUGGUAACGCGUCUGCCUCCUAAGGAGAAGACUGCGGGUUCGAAUCCCGUACGGAACG [C29G G58A]	0.68
GUUCCGUUGGCGUAAUGGUAACGCGUCUGCCUCCUAAGGAGAAGACUGCGGGUUCGACUCCCGUCCGGAACG [C29G G58C A65C]	≤ 0.5
GUUCCGUUGGCGUAAUGGUAACGCGUCUGCCUCCUAAGGAGAAGACUGCGGGUUCGACUCCCGUACGGUACG [C29G G58C A69U]	0.607
GUUCCGUUGGCGUAAUGGUAACGCGUCUGCCUCCUAAGGAGAAGACUGCGGGUUCGAGUCCCCUACGGAUCG [C29G G63C A70U]	≤ 0.5
GUUCCGUUGGCGUAAUGGUAACGCGUCUGCCUCCUAAGGAGAAGACUGCGGGUUCGAGUCCCGUACCGAACG [C29G G67C]	0.667
GUUCCGUUGGCGUAAUGGUAACGCGUCUGCCUCCUAAGGAGAAGACUGCGGGUUCGAGUCCCGUACGAAACG [C29G G68A]	0.595
GUUCCGUUGGCGUAAUGGUAACGCGUCUGCCACCUAAGGAGAAGACUGCGGGUUCGAGUCCCGUACGGAACG [C29G U32A]	0.501
GUUCCGUUGGCGUAAUGGUAACGCGUCUGCCAUCUAAGGAGAAGACUGCGGGUUCGAGUCCCGUACGGAACG [C29G U32A C33U]	≤ 0.5
GUUCCGUUGGCGUAAUGGUAACGCGUCUGCCCCCUAAGGAGAAGACUGCGGGUUCGAGUCCCGUACGGAACG [C29G U32C]	0.563
GUUCCGUUGGCGUAAUGGUAACGCGUCUGCCCCCUGAGGAGAAGACUGCGGGUUCGAGUACCGUACGGAACG [C29G U32C A36G C60A]	≤ 0.5
GUUCCGUUGGCGUAAUGGUAACGCGUCUGCCCCCUUAGGAGAAGACUGCGGGUUCGAGUCGCGUACGGAACG [C29G U32C A36U C61G]	≤ 0.5
GUUCCGUUGGCGUAAUGGUAACGCGUCUGCCCCUUAAGGAGAAGACUGCGGGUUCAAGUCCCGUACGGAACG [C29G U32C C34U G56A]	0.667
GUUCCGUUGGCGUAAUGGUAACGCGUCUGCCCCCUAAGGAGAAGAUUGCGGGUUCGAGUCCCGUACGGAACG [C29G U32C C46U]	≤ 0.5
GUUCCGUUGGCGUAAUGGUAACGCGUCUGCCGCCUAAAGAGAAGACUCCGGGUUCGAGUCCCGUACUGCACG [C29G U32G G38A G48C G67U A69C]	≤ 0.5
GUUCCGUUGGCGUAAUGGUAACGCGUCUGCCGCCUAAAGAGAAGACUGCGGGCUCGAGUCCCGUACGGAACG [C29G U32G G38A U53C]	0.566

Variant	yeast fitness
GUUCCGUUGGCGUAAUGGUAACGCGUCUGCCGCCUAAAGAGAAGACUGCGGGCUCGUGUCCUGUACGGAACG [C29G U32G G38A U53C A57U C62U]	≤ 0.5
GUUCCGUUGGCGUAAUGGUAACGCGUCUGCCGCCUAAAGAGAAGACUGCGGGCUCGAGUCCCGUAUGGAACG [C29G U32G G38A U53C C66U]	≤ 0.5
GUUCCGUUGGCGUAAUGGUAACGCGUCUGCCUCCAAAGGAGAAGACUGCGGGUUCGAGUCCCGUACGGAACG [C29G U35A]	0.582
GUUCCGUUGGCGUAAUGGUAACGCGUCUGCCUCCACAGGAGAAGACUGCGGGUUCGAGUCCCGUGGGGAACG [C29G U35A A36C A65G C66G]	≤ 0.5
GUUCCGUUGGCGUAAUGGUAACGCGUCUGCCUCCAAAGGAGAAGACUGCGGGUUCGAGUCCCGUACGCAACG [C29G U35A G68C]	≤ 0.5
GUUCCGUUGGCGUAAUGGUAACGCGUCUGCCUCCCAAGGAGAAGACUGCGGGUUCGAGUCCCGUACGGAACG [C29G U35C]	0.522
GUUCCGUUGGCGUAAUGGUAACGCGUCUGCCUCCCAAGGAGAAGUCUGCGGGUUCGAGUGCCCUACGGAACG [C29G U35C A45U C60G G63C]	0.669
GUUCCGUUGGCGUAAUGGUAACGCGUCUGCCUCCCAAGGAGAAGACUGCGGGUUCGGGUCCCGUACGGAACG [C29G U35C A57G]	≤ 0.5
GUUCCGUUGGCGUAAUGGUAACGCGUCUGCCUCCGAAGGAGAAGACUGCGGGUUCGAGUCCCGUACGGAACG [C29G U35G]	≤ 0.5
GUUCCGUUGGCGUAAUGGUAACGCGUCUGCCUCCGAAGGAGAAGACUGCGGGUUCGAGUGCCGUACGGAACG [C29G U35G C60G]	≤ 0.5
GUUCCGUUGGCGUAAUGGUAACGCGUCUGCCUCCGAAGGAGAAGACUGCGGGUUCGAGUGCGGUACGGAACG [C29G U35G C60G C62G]	≤ 0.5
GUUCCGUUGGCGUAAUGGUAACGCGUCUGCCUCCGAAGGAGAAGACUGCGGGUUCGAGUCUCGUACGGAACG [C29G U35G C61U]	0.552
GUUCCGUUGGCGUAAUGGUAACGCGUCUGCCUCCGAAGGAGAAGACUGCGGGUUCGAGUCCUGUACGGUACG [C29G U35G C62U A69U]	≤ 0.5
GUUCCGUUGGCGUAAUGGUAACGCGUCUGCCUCCGAAGGACAAGACUGCGGGUUCGAGUCCUGAACGGAACG [C29G U35G G41C C62U U64A]	0.602
GUUCCGUUGGCGUAAUGGUAACGCGUCUGCCUCCUAAGGAGAAGACAGCGGGUUCGAGUCCCGUACGGAACG [C29G U47A]	0.561
GUUCCGUUGGCGUAAUGGUAACGCGUCUGCCUCCUAAGGAGAAGACAGCGGGUUCGAGACCCGUACGGGACG [C29G U47A U59A A69G]	≤ 0.5
GUUCCGUUGGCGUAAUGGUAACGCGUCUGCCUCCUAAGGAGAAGACCGGGGGUUCGAGUGCCGUACGGAACG [C29G U47C C49G C60G]	0.648
GUUCCGUUGGCGUAAUGGUAACGCGUCUGCCUCCUAAGGAGAAGACGGCGGGUUCGAGUCCCGUACGGAACG [C29G U47G]	0.707

Source: the RNAGym collection of RNA variant scans (doi:10.1126/science.aae0568)
